Measured values taken from ChEMBL document CHEMBL3608231, “Eremophilane Sesquiterpenes and Polyketones Produced by an Endophytic Guignardia Fungus from the Toxic Plant Gelsemium elegans” (J Nat Prod, 2015).
Calls of active or inactive are those of the source.

Experiments:
Type in all cases: functional, cell-based
HCT-8 = assay: Cytotoxicity against human HCT8 cells after 72 hrs by MTT assay
Outline: (§1)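 Cells kept in RPMI 1640 with 10% FBS in 96-well plates, 24 h at 37 °C, then samples added from DMSO solution at final 10 μM. Growth assessed after 72 h by MTT (4 h at 37 °C), formazan dissolved in DMSO, absorbance at 570 nm. Camptothecin as positive control.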

HCT-116 = assay: Cytotoxicity against human HCT116 cells after 72 hrs by MTT assay; outline: as §1
Bel-7402 = assay: Cytotoxicity against human Bel7402 cells after 72 hrs by MTT assay; outline: as §1
BGC-823 = assay: Cytotoxicity against human BGC823 cells after 72 hrs by MTT assay; outline: as §1
A549 = assay: Cytotoxicity against human A549 cells after 72 hrs by MTT assay; outline: as §1
A2780 = assay: Cytotoxicity against human A2780 cells after 72 hrs by MTT assay; outline: as §1

Measured: Activity

C[C@H]1CCC(=O)O[C@@H]2C(=O)c3c(O)cccc3O[C@H]21
inactive: all assays above

CC(C)=C1C[C@@]2(C)C(=CC1=O)[C@@H](O)[C@H](O)[C@H](O)[C@@H]2C
inactive: all assays above

CC(=O)O[C@H]1[C@@H](O)CC2=CC(=O)C(O)=C[C@]2(C)[C@H]1C
inactive: all assays above

C=C(C)[C@@H]1CC[C@@]2(C)OC3=C(C[C@@H]12)C(=O)[C@@H]1C[C@@]3(O)CO1
inactive: all assays above

C=C(C)[C@H]1C[C@@]2(C)C(=CC1=O)[C@H](O)[C@H](O)C[C@@H]2C
inactive: all assays above

C=C(C)[C@@H]1C[C@@]2(C)C(=CC(=O)C[C@@H]2C)C[C@H]1O
inactive: all assays above

C=C(C)[C@@H]1C[C@@]2(C)C(=CC1=O)[C@@H](O)[C@H](O)[C@H](O)[C@@H]2C
inactive: all assays above

C=C1CC[C@H]2C(C)(C)CCC[C@]2(C)[C@H]1C[C@@]12O[C@@H]1[C@H](O)C(CO)=CC2=O
inactive: all assays above

C=C(C(C)=O)C(=C\c1cccc(C)c1N)/C(=C/O)CC
inactive: all assays above
